In ChEMBL document CHEMBL4823261, “Grincamycins P-T: Rearranged Angucyclines from the Marine Sediment-Derived Streptomyces sp. CNZ-748 Inhibit Cell Lines of the Rare Cancer Pseudomyxoma Peritonei” (J Nat Prod, 2021):
pIC50: −log10 of the molar value.

Experiments:
[1] = Cytotoxicity against human ABX023-1 cells assessed as inhibition of cell proliferation measured after 24 hrs by crystal violet staining assay; assay type: functional, cell-based; conditions: ABX023-1, 24 h
Summary of the method: (§1)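 PMP-derived lines (ABX023-1, PMP457-2, PMP501-1) and mucinous colonic adenocarcinoma peritoneal metastasis line C09-1. Seeded at 30 000 cells/well in triplicate in Ham's F12 with 10% FBS, L-glutamine, insulin and sodium selenite. Grown 24 h at 37 °C, then treated for 24 h. Controls were DMSO vehicle, 5-fluorouracil and 10% EtOH dead-cell. Cells were stained with 0.2% crystal violet, solubilised in SDS/EtOH and read at OD595.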

[2] = Cytotoxicity against human C09-1 cells assessed as inhibition of cell proliferation measured after 24 hrs by crystal violet staining assay; assay type: functional, cell-based; conditions: C09-1, 24 h; summary of the method: as §1
[3] = Cytotoxicity against human PMP457-2 cells assessed as inhibition of cell proliferation measured after 24 hrs by crystal violet staining assay; assay type: functional, cell-based; conditions: PMP457-2, 24 h; summary of the method: as §1
[4] = Cytotoxicity against human PMP501-1 cells assessed as inhibition of cell proliferation measured after 24 hrs by crystal violet staining assay; assay type: functional, cell-based; conditions: PMP501-1, 24 h; summary of the method: as §1
[5] = Stability of the compound in 0.1% TFA/MeOH solution measured after 12 hrs by LC/MS analysis; assay type: physicochemical
Summary of the method: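 10 μg aliquots were incubated in 0.1% TFA in MeOH at 30 °C for 12 h, then dried under N2 and redissolved in MeOH. Analysed by UHPLC-DAD-ESI(±)MS on C18 with a water/MeCN gradient containing 0.1% formic acid. Compared against authentic standards run by the same method.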

Compound	pIC50 [1]	pIC50 [2]	pIC50 [3]	pIC50 [4]	Stabilty [5]
C[C@@H]1O[C@@H](O[C@H]2CC[C@H](O[C@H]3[C@H](O)C[C@H](c4ccc5c(c4O)C(=O)c4ccc(C[C@@](C)(O)CC(=O)O)c(O)c4C5=O)O[C@@H]3C)O[C@H]2C)C(N)=CC1=O	4.64	4.77	< 4.00	4.92	
CSC1=CC(=O)[C@H](C)O[C@H]1O[C@H]1CC[C@H](O[C@H]2[C@H](O)C[C@H](c3ccc4c(c3O)C(=O)c3ccc(C[C@](C)(CC(=O)O)O[C@H]5CC[C@H](O[C@H]6CC[C@H](O)[C@H](C)O6)[C@H](C)O5)c(O)c3C4=O)O[C@@H]2C)O[C@H]1C	4.89	4.21	5.11	5.41	
C[C@@H]1O[C@@H](O[C@H]2[C@H](O)C[C@H](c3ccc4c(c3O)C(=O)c3ccc(C[C@@](C)(O)CC(=O)O)c(O)c3C4=O)O[C@@H]2C)CC[C@@H]1O[C@H]1CC[C@H](O)[C@H](C)O1	4.68	4.49	4.64	< 4.00	
C[C@@H]1O[C@@H](O[C@H]2[C@H](O)C[C@H](c3ccc4c(c3O)C(=O)c3ccc(C[C@](C)(CC(=O)O)O[C@H]5CC[C@H](O[C@H]6CC[C@H](O)[C@H](C)O6)[C@H](C)O5)c(O)c3C4=O)O[C@@H]2C)CC[C@@H]1O[C@H]1CC[C@H](O)[C@H](C)O1	4.35	4.42	4.96	4.74	
C[C@@H]1O[C@@H](O[C@H]2[C@H](O)C[C@H](c3ccc4c(c3O)C(=O)c3c(O)cc(C[C@](C)(CC(=O)O)O[C@H]5CC[C@H](O[C@H]6CC[C@H](O)[C@H](C)O6)[C@H](C)O5)c(O)c3C4=O)O[C@@H]2C)CC[C@@H]1O[C@H]1CC[C@H](O)[C@H](C)O1	5.85	5.06	5.72	5.57	
C[C@H]1O[C@@H](c2ccc3c(c2O)C(=O)c2ccc(C[C@@](C)(O)CC(=O)O)c(O)c2C3=O)C[C@@H](O)[C@@H]1O	4.31	4.38	5.17	4.96	Stable
C[C@@H]1O[C@H]2O[C@@H]3[C@@H](C)O[C@@H](c4ccc5c(c4O)C(=O)c4ccc(C[C@@](C)(O)CC(=O)O)c(O)c4C5=O)C[C@H]3O[C@H]2C[C@@H]1O	4.85	4.72	< 4.00	4.64	Stable
C[C@@H]1O[C@@H](O[C@H]2[C@H](O)C[C@H](c3ccc4c(c3O)C(=O)c3ccc(C[C@@](C)(O)CC(=O)O)c(O)c3C4=O)O[C@@H]2C)CC[C@@H]1O	4.92	5.18	5.23	4.85	
C[C@@H]1O[C@@H](O[C@H]2[C@H](O)C[C@H](c3ccc4c(c3O)C(=O)c3c(O)cc(C[C@@](C)(O)CC(=O)O)c(O)c3C4=O)O[C@@H]2C)CC[C@@H]1O[C@H]1CC[C@H](O)[C@H](C)O1	5.33	5.00	5.26	5.60	
O=c1[nH]cc(F)c(=O)[nH]1 [FLUOROURACIL]	5.47	5.40	5.70	5.44	
